Activity calls are given as the source filed them. The rule behind the calls is not given here.
Tested on: L6
Test: Stimulation of [3H]2-deoxyglucose uptake in rat L6 cells at 10 uM incubated for 16 hrs by scintillation counting method
Type: functional, cell-based
In short: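 L6 myotubes incubated with the compound […]; insulin at 100 nM for 20 min served as the positive control. Uptake of ³H-2-deoxyglucose measured and expressed as fold stimulation relative to the control condition.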

| SMILES | Activity |
| --- | --- |
| COC(=O)c1c(SC)cc(-c2ccccc2)c2c1-c1cn(-c3ccccc3)nc1CC2 | inactive |
| COC(=O)c1c(SC)cc(-c2ccc(OC)cc2)c2c1-c1cn(-c3ccccc3)nc1CC2 | inactive |
| COC(=O)c1c(SC)cc(-c2ccc(F)cc2)c2c1-c1cn(-c3ccccc3)nc1CC2 | inactive |
| COC(=O)c1c(SC)cc(-c2cccs2)c2c1-c1cn(-c3ccccc3)nc1CC2 | inactive |
| COC(=O)c1c(SC)cc(-c2ccc(Cl)cc2)c2c1-c1cn(-c3ccccc3)nc1CC2 | inactive |
| COC(=O)c1c(S(C)(=O)=O)cc(-c2ccc(F)cc2)c2c1-c1cn(-c3ccccc3)nc1CC2 | inactive |
